In ChEMBL document CHEMBL4390665, “New 4-phenylcoumarin derivatives as potent 3C protease inhibitors: Design, synthesis, anti-HAV effect and molecular modeling” (Eur J Med Chem, 2019):
In brackets after ≈: the same amount, converted by molar mass.

Legend:
Hepatovirus A [1] = assay: Antiviral activity against Hepatitis A virus infected in rhesus monkey FRhK4 cells assessed as inhibition in viral adsorption using cells pre-incubated with compound for 24 hrs before viral infection for 1 hr by MTT assay; assay type: functional, organism-based; conditions: FRhK-4
In short: (§1)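 FRhK-4 monolayers in 24-well plates were exposed to non-toxic compound concentrations for 24 h at 37 °C in 5% CO2. Compound was then removed and HAV added for 1 h, after which the inoculum was replaced with medium for 72 h. MTT OD540 was read in triplicate alongside virus-infected and cell-only controls to give IC50. TI = CC50/IC50.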

[2] = Cytotoxicity against rhesus monkey FRhK4 cells assessed as reduction in cell viability incubated for 48 hrs by MTT assay; assay type: cell-based, Macaca mulatta
In short: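 FRhK-4 cells (DMEM, 10% FBS) were seeded at 5 X 10^3 cells/well and grown 24 h. They were exposed to compound at 7.8–1000 µg/mL for 48 h at 37 °C in 5% CO2. MTT (5 mg/mL) was added for 4 h, then DMSO for 30 min, and OD540 read. CC50 was derived from the mean of three ODs versus untreated cells.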

Hepatovirus A [3] = assay: Antiviral activity against Hepatitis A virus infected in rhesus monkey FRhK4 cells assessed as reduction in virus-induced cytopathic effect incubated for 72 hrs by MTT assay; assay type: functional, organism-based; conditions: FRhK-4, 72 h
In short: (§2)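 Virucidal format: HAV (10^6 […] TCID50/0.1 ml) was mixed with an equal volume of non-toxic compound concentrations for 1 h at 37 °C. The mixture was added to FRhK-4 monolayers for 1 h, then replaced with medium for 72 h. MTT OD540 was read in triplicate with virus and cell controls to give IC50. TI = CC50/IC50.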

[4] = Therapeutic index, ratio of CC50 of rhesus monkey FRhK cells to IC50 of antiviral activity against Hepatitis A virus infected in rhesus monkey FRhK4 cells assessed as inhibition in viral adsorption using cells pre-incubated with compound for 24 hrs before viral infection for 1 hr by MTT assay; assay type: toxicity, cell-based; conditions: read-out: Ratio CC50/IC50; in short: as §1
Hepatovirus A [5] = assay: Antiviral activity against Hepatitis A virus infected in rhesus monkey FRhK4 cells assessed as inhibition in viral replication using cells pre-infected with virus before compound exposure for 72 hrs by MTT assay; assay type: functional, organism-based; conditions: FRhK-4, 72 h
In short: (§3)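 FRhK-4 monolayers were infected with HAV for 1 h. Unbound virus was removed and replaced with medium containing non-toxic compound concentrations, then incubated 72 h at 37 °C in 5% CO2. MTT OD540 was read in triplicate alongside virus-infected and cell-only controls to give IC50. TI = CC50/IC50.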

[6] = Therapeutic index, ratio of CC50 of rhesus monkey FRhK cells to IC50 for antiviral activity against Hepatitis A virus infected in rhesus monkey FRhK4 cells assessed as inhibition in viral replication using cells pre-infected with virus before compound exposure for 72 hrs by MTT assay; assay type: toxicity, cell-based; conditions: read-out: Ratio CC50/IC50; in short: as §3
[7] = Therapeutic index, ratio of CC50 of rhesus monkey FRhK cells to IC50 of antiviral activity against Hepatitis A virus infected in rhesus monkey FRhK4 cells; assay type: toxicity, cell-based; conditions: read-out: Ratio CC50/IC50; in short: as §2

| SMILES | IC50 (Hepatovirus A [1]) | CC50 at 48 h [2] | IC50 (Hepatovirus A [3]) | selectivity ratio at 1 h [4] | IC50 (Hepatovirus A [5]) | selectivity ratio at 72 h [6] | selectivity ratio [7] |
| --- | --- | --- | --- | --- | --- | --- | --- |
| CCN(CC)CCSc1nnc(COc2ccc3c(-c4ccccc4)cc(=O)oc3c2)o1 | 3.18 µg/mL (≈ 7.04 µM) | 245 µg/mL (≈ 543 µM) | 81.6 µg/mL (≈ 181 µM) | 77 | 7.65 µg/mL (≈ 16.9 µM) | 32 | 3 |
| Nc1nc2c(ncn2COCCO)c(=O)[nH]1 [ACYCLOVIR] | 33.5 µg/mL (≈ 149 µM) | > 1000 µg/mL | 35.6 µg/mL (≈ 158 µM) | 85 | 30.6 µg/mL (≈ 136 µM) | 93 | 80 |
| Cn1c(COc2ccc3c(-c4ccccc4)cc(=O)oc3c2)n[nH]c1=S | 1300 µg/mL (≈ 3550 µM) | 648 µg/mL (≈ 1770 µM) | 11.3 µg/mL (≈ 30.9 µM) | 0.5 | 13.5 µg/mL (≈ 36.9 µM) | 48 | 57 |
| CCNc1nnc(COc2ccc3c(-c4ccccc4)cc(=O)oc3c2)s1 | 18.4 µg/mL (≈ 48.5 µM) | 129 µg/mL (≈ 340 µM) | 64.5 µg/mL (≈ 170 µM) | 7 | 25.8 µg/mL (≈ 68 µM) | 5 | 2 |
| O=c1cc(-c2ccccc2)c2ccc(OCc3nnc(SCCN4CCOCC4)o3)cc2o1 | 9.9 µg/mL (≈ 21.3 µM) | 249 µg/mL (≈ 535 µM) | 9.9 µg/mL (≈ 21.3 µM) | 25 | 622 µg/mL (≈ 1340 µM) | 0.4 | 25 |
| C/C(=N\NC(=O)COc1ccc2c(-c3ccccc3)cc(=O)oc2c1)c1ccccc1 | 219 µg/mL (≈ 531 µM) | 438 µg/mL (≈ 1060 µM) | 110 µg/mL (≈ 265 µM) | 2 | 730 µg/mL (≈ 1770 µM) | 0.6 | 4 |
| Cc1cc(C)n(C(=O)COc2ccc3c(-c4ccccc4)cc(=O)oc3c2)n1 | 83.6 µg/mL (≈ 223 µM) | 753 µg/mL (≈ 2010 µM) | 37.6 µg/mL (≈ 100 µM) | 9 | 44.3 µg/mL (≈ 118 µM) | 17 | 20 |
| CCn1c(COc2ccc3c(-c4ccccc4)cc(=O)oc3c2)n[nH]c1=S | 49.7 µg/mL (≈ 131 µM) | 597 µg/mL (≈ 1570 µM) | 12.9 µg/mL (≈ 34 µM) | 12 | 82.7 µg/mL (≈ 218 µM) | 7 | 46 |
| CN(C)CCSc1nnc(COc2ccc3c(-c4ccccc4)cc(=O)oc3c2)o1 | 112 µg/mL (≈ 264 µM) | 897 µg/mL (≈ 2120 µM) | 44.8 µg/mL (≈ 106 µM) | 8 | 35.8 µg/mL (≈ 84.5 µM) | 25 | 20 |
| Nn1c(S)nnc1COc1ccc2c(-c3ccccc3)cc(=O)oc2c1 | 3240 µg/mL (≈ 8840 µM) | 648 µg/mL (≈ 1770 µM) | 216 µg/mL (≈ 590 µM) | 0.2 | 72 µg/mL (≈ 197 µM) | 9 | 3 |
| O=C(COc1ccc2c(-c3ccccc3)cc(=O)oc2c1)NN1C(=O)c2ccccc2C1=O | 13 µg/mL (≈ 29.5 µM) | 951 µg/mL (≈ 2160 µM) | 106 µg/mL (≈ 240 µM) | 72 | 1360 µg/mL (≈ 3080 µM) | 0.7 | 9 |
| O=C(COc1ccc2c(-c3ccccc3)cc(=O)oc2c1)N/N=C1/C(=O)Nc2ccc(Cl)cc21 | 1100 µg/mL (≈ 2320 µM) | 549 µg/mL (≈ 1160 µM) | 784 µg/mL (≈ 1660 µM) | 0.5 | 5490 µg/mL (≈ 11600 µM) | 0.1 | 0.7 |
| NNC(=O)COc1ccc2c(-c3ccccc3)cc(=O)oc2c1 | 112 µg/mL (≈ 361 µM) | 785 µg/mL (≈ 2530 µM) | 3920 µg/mL (≈ 12600 µM) | 7 | 1120 µg/mL (≈ 3610 µM) | 0.7 | 0.2 |
| O=c1cc(-c2ccccc2)c2ccc(OCc3n[nH]c(=S)o3)cc2o1 | 184 µg/mL (≈ 521 µM) | 367 µg/mL (≈ 1040 µM) | 4.7 µg/mL (≈ 13.3 µM) | 2 | 7.34 µg/mL (≈ 20.8 µM) | 50 | 78 |
| CNc1nnc(COc2ccc3c(-c4ccccc4)cc(=O)oc3c2)s1 | 544 µg/mL (≈ 1490 µM) | 435 µg/mL (≈ 1190 µM) | 2180 µg/mL (≈ 5950 µM) | 0.8 | 145 µg/mL (≈ 397 µM) | 3 | 0.2 |
| CNC(=S)NNC(=O)COc1ccc2c(-c3ccccc3)cc(=O)oc2c1 | 11.9 µg/mL (≈ 31 µM) | 951 µg/mL (≈ 2480 µM) | 238 µg/mL (≈ 620 µM) | 80 | 63.4 µg/mL (≈ 165 µM) | 15 | 4 |
| CCOC(=O)COc1ccc2c(-c3ccccc3)cc(=O)oc2c1 | 180 µg/mL (≈ 555 µM) | 900 µg/mL (≈ 2770 µM) | 1290 µg/mL (≈ 3960 µM) | 5 | 25.7 µg/mL (≈ 79.2 µM) | 35 | 0.7 |
| O=C(COc1ccc2c(-c3ccccc3)cc(=O)oc2c1)N/N=C1/C(=O)Nc2ccc(Br)cc21 | 21.6 µg/mL (≈ 41.7 µM) | 951 µg/mL (≈ 1830 µM) | 13 µg/mL (≈ 25.1 µM) | 44 | 18.3 µg/mL (≈ 35.3 µM) | 52 | 73 |
| CCn1c(COc2ccc3c(-c4ccccc4)cc(=O)oc3c2)nnc1SCCN1CCOCC1 | 1180 µg/mL (≈ 2390 µM) | 942 µg/mL (≈ 1910 µM) | 47 µg/mL (≈ 95.4 µM) | 0.8 | 13.4 µg/mL (≈ 27.2 µM) | 70 | 20 |
| O=C(COc1ccc2c(-c3ccccc3)cc(=O)oc2c1)N/N=C1/C(=O)Nc2ccccc21 | 242 µg/mL (≈ 550 µM) | 483 µg/mL (≈ 1100 µM) | 80.5 µg/mL (≈ 183 µM) | 2 | 121 µg/mL (≈ 275 µM) | 4 | 6 |
